# RGS4 inh = human RGS4 inhibition | P49798 | HEK293 M3R/RGS4 inducible, Fluo-4 calcium flux; active compounds read high; triggered by carbachol at its EC20 | B-score at 10 µM | 310,000 compounds, 0.45% hits;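 active = B-score, a plate-corrected calcium signal, over three deviations above library mean, with baseline fluorescence within five deviations of library mean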;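 also: RGS4 expression induced by doxycycline in cells with stable M3 receptor; B-score is computed from the integrated fluorescence ratio over baseline after carbachol; higher B-score means a larger calcium signal and so more RGS4 inhibition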
# Target sequence (P49798 whole entry, looked up): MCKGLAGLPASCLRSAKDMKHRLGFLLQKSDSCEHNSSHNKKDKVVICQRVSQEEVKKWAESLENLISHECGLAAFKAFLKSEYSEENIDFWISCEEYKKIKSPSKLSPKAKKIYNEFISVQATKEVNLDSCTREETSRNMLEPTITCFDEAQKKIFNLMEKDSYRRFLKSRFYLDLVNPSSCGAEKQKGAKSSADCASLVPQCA
# Lipid droplet = hepatic lipid droplet formation modulation | AML12 mouse hepatocytes, oleate lipid droplets, BODIPY imaging | inhibition, % at 6.5 µM | 240,000 compounds, 0.4% hits | AID 1656;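 active = lipid droplet intensity inhibited by at least 50%, with more than 500 cells counted; inconclusive = wells with under 300 cells, treated as cytotoxic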
#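 Assay system: AML12 hepatocytes (mouse) / Also added: 100 µM oleic acid challenge / Times: overnight treatment with compound plus oleate / Detection: high-content imaging of BODIPY-stained droplets and DAPI nuclei / Evaluation: % inhibition of lipid droplet signal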
# RGS4 pot = RGS4 potentiation or activation. HEK293 M3R/inducible RGS4, carbachol calcium flux Fluo4; active compounds read low. B-score at 10 µM. 310,000 compounds, 0.92% hits;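 active = B-score of the integrated calcium signal more than 4 SD below the library mean, with starting fluorescence not abnormally high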;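 also: negative B-score means reduced calcium response which marks RGS4 activation or potentiation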
#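 Material: Inducible-RGS4 HEK293 cells carrying M3 receptor; also added: carbachol at ECmax as muscarinic agonist stimulus; incubation: compound preincubation 20 min at room temperature before agonist; signal: Fluo4-AM (2 µM) calcium-flux fluorescence, kinetic read; measure: integrated calcium ratio converted to B score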
# MrgX1 allo act = allosterically activates human MrgX1 receptor signaling | Q96LB2 | MrgX1-HEK293, Fluo-4 calcium flux, FDSS; active compounds read high | B-score at 10 µM | 310,000 compounds, 0.63% hits;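 active = plate-corrected calcium response at least 3 library SD above typical, normal starting fluorescence, not activating the receptor alone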;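 also: compound read alongside a low EC10 to EC30 dose of BAM8-22 agonist; peak minus trough fluorescence over baseline measured at the second addition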
# Target sequence (Q96LB2 whole entry, looked up): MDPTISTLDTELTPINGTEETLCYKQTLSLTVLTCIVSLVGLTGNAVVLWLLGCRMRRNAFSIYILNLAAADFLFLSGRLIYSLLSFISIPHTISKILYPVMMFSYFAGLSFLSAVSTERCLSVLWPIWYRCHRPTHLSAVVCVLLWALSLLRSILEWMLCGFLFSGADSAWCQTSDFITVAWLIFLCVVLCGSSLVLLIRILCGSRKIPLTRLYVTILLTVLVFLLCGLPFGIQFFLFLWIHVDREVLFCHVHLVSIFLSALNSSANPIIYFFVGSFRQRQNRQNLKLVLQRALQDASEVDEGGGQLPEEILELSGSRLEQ
# MrgX1 antagonist = human MrgX1 receptor antagonism, primary screen; B-score at 10 µM; MRGX1-HEK293 calcium flux, Fluo-4, BAM8-22 antagonism; active compounds read low; AID 588676; Q96LB2; 310,000 compounds, 1.3% hits;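 active = calcium-response B-score plate-corrected more than 3 library SD below zero, starting fluorescence within 5 deviations, no agonist response on first addition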;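 also: peak minus trough fluorescence over baseline after final BAM8-22 challenge near maximal dose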
# MrgX1 agonist = activates human MrgX1 receptor signaling | Q96LB2 | MrgX1-HEK293 cells, Fluo-4 calcium fluorescence, agonist mode; active compounds read high | B-score at 10 µM | 310,000 compounds, 0.44% hits | AID 588627;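 active = calcium response B-score plate-corrected fluorescence ratio at least 3 library SD, with starting fluorescence B-score inside 5 SD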
#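 Material: MrgX1-expressing HEK293 cells / Dosing: compound as first of three additions / Incubation: overnight seeding, then 1 h dark dye loading / Signal: Fluo-4 NW calcium fluorescence / Evaluation: B-scored fluorescence response ratio / Benchmarks: positive and negative control wells on each plate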
# The depositor's hits bear a star; i = inactive; ? = inconclusive; nt = no result given. In the library only some 3.8% were active in any assay of this set; here they are far more common.
SMILES,RGS4 inh,Lipid droplet,RGS4 pot,MrgX1 allo act,MrgX1 antagonist,MrgX1 agonist
Cc1ccccc1N=CC=C1OC(C)(C)C(C)(C)O1,i,6.9,i,i,i,i
CC/C(=N\N=C1\SC(C)C(=O)N1Cc1ccco1)c1ccccc1 (configuration not stated),i,-4.7,i,12.1*,i,i
Oc1ccccc1-c1cc(C(F)(F)C(F)F)nc(-c2ccccc2)n1,i,nt,i,i,i,i
COc1ccc(-c2cc(C(=O)N(C)Cc3ccccc3F)c3ccccc3n2)cc1OC,i,-2.4,-8.25*,i,i,i
Cc1ccccc1Cc1c(C)nc2nc(SCC(=O)NCc3ccco3)nn2c1C,i,nt,i,i,i,i
COc1cccc(O)c1CN1CCCC(C(=O)c2cccc(C(F)(F)F)c2)C1 (configuration not stated),i,-19.2,-7.47*,i,i,i
CCc1nnc(NS(=O)(=O)c2ccc(NC(=S)NC(=O)/C=C/c3ccc(C(C)C)cc3)cc2)s1,i,nt,-9.67*,i,i,i
CCN(CC)c1nc2c(c(=O)n(C)c(=O)n2C)n1CCCc1ccccc1,i,-10.5,i,i,i,i
CCN(Cc1ccccc1)c1ccc(/C=N/N=C(N)N)cc1,i,-1.8,i,i,-5.47*,i
COc1ccc(C(CC(=O)Nc2ccc(C)cn2)N2Cc3ccccc3C2=O)cc1 (configuration not stated),i,-23.5,i,i,i,i
O=C(NC(C(=O)N/N=C/c1cccnc1)c1n[nH]c(=O)c2ccccc12)c1ccccc1 (configuration not stated),i,-0.5,i,i,i,35.9*
CCCCNC(=S)N(C)/N=C/c1sc(N2CCCCC2)nc1-c1cccs1,i,7.2,i,i,-8.71*,i
COc1ccccc1CNC(=S)Nc1ccc(S(N)(=O)=O)cc1,i,5.3,i,i,i,i
CCc1ccc(CN(C)C(=O)CCc2nnc(CCc3ccccc3OC)o2)nc1,i,-17.7,i,i,i,i
O=C(Cn1c(=O)c(=O)n(Cc2ccccc2)c2ccc(Cl)cc21)Nc1cccc(F)c1,i,2.1,i,i,i,i
C[N+]1(CC(=O)OC2CCCCCCCCCCC2)CCCC1,i,-1.6,-7.23*,i,i,i
COc1ccc2c(c1)[nH]c1c(N3CCN(Cc4ccc5c(c4)OCO5)CC3)ncnc12,i,nt,i,i,-6.1*,i
Cc1ccc(Nc2ccc(S(=O)(=O)N3CCOCC3)cc2[N+](=O)[O-])cc1C,i,-16.8,i,i,-9.21*,i
Cc1ccc(/C=C/C2=Cc3c(sc(NC(=O)CSc4n[nH]c(N)n4)c3C#N)C(C)(C)C2)o1,i,nt,i,i,-5.39*,i
Cc1nonc1C(=O)N/N=C/c1cc2c(cc1Br)OCO2,i,-0.5,i,i,-5.03*,i
CC(=O)N1c2ccc(S(=O)(=O)N(C)CC(=O)NCc3ccc(C)cc3)cc2CC1C (configuration not stated),i,-13.1,i,i,i,i
CCCCC(CC)CNC(=O)C(=O)c1ccccc1NC(C)=O (configuration not stated),i,0.2,i,i,i,i
CCOC(=O)COc1nc(-c2ccc(C)cc2)cc(-c2ccco2)c1C#N,i,23.7,i,i,i,i
O=C1CC(c2ccccc2)CC(O)=C1C=NCc1ccncc1 (configuration not stated),i,2.8,i,i,-6.4*,i
Cc1cccc(Cn2c(N3CCc4ccccc4C3)nc3c2c(=O)[nH]c(=O)n3C)c1,i,-5.5,i,i,i,i
SMILES,RGS4 inh,Lipid droplet,RGS4 pot,MrgX1 allo act,MrgX1 antagonist,MrgX1 agonist
O=C(COC(=O)/C=C/c1ccccc1[N+](=O)[O-])NCC(F)(F)F,i,0.8,i,i,-4.86*,i
COc1cc(CNCc2cccs2)ccc1OCc1ccccc1,i,nt,-7.09*,i,i,i
COc1ccccc1-n1cnnc1SCC(=O)c1cc(C)n(Cc2cccs2)c1C,i,nt,i,i,i,i
COC(=O)c1ccccc1NC(=O)COc1ccccc1[N+](=O)[O-],i,-27.4,i,i,-4.63*,i
O=C1CC(c2ccc(Cl)cc2)CC(=O)C1CS(=O)(=O)c1ccccc1 (configuration not stated),i,-1.9,-7.17*,i,i,i
CC(=O)Nc1ccc(S(=O)(=O)Nc2ccccc2C(=O)N2CCCCCC2)cc1,i,0.2,i,i,i,i
CN(C(=O)c1cc(COc2ccc(F)cc2Cl)on1)C1CCCc2ccccc21 (configuration not stated),i,-12.9,-7.19*,i,i,i
O=C(Nc1ccc(C(=O)O)cc1)/C(=C\C=C\c1ccccc1)NC(=O)c1ccccc1Br,i,-3.1,-7.71*,i,i,i
O=C1c2ccccc2C(Nc2ccc(S(=O)(=O)N3CCOCC3)cc2)N1Cc1ccco1 (configuration not stated),i,nt,i,i,i,i
COc1ccc(C2CC(c3ccccc3)=NN2C(=O)CCC(=O)O)cc1 (configuration not stated),i,-1.4,i,i,i,i
COc1ccc(N=N/C(=C\O)C(=O)c2cccs2)cc1,i,28.3,i,i,i,i
NC(N)=NC(=O)c1nc(Cl)c(N2CCCCCC2)nc1N,nt,nt,nt,i,i,57.4*
FC(F)(F)c1nc(-c2ccncc2)ncc1-c1nnnn1-c1ccccc1,i,nt,i,i,i,i
Cc1nc(NC(=O)c2cccnc2Cl)sc1C,i,nt,i,i,i,i
Nc1cc(N)c(OCC(F)(F)F)cc1OCC(F)(F)F,6.74*,nt,i,i,i,i
COc1ccc(N2CCN(C(CNC(=O)C(=O)NCCCn3ccnc3)c3ccco3)CC2)cc1 (configuration not stated),i,-0.1,i,i,-4.9*,i
NC(=O)Cn1c(=O)n(CC(=O)N2CCCCC2)c(=O)c2sccc21,i,0.7,i,i,i,i
CCN1/C(=C/C=C/C=C/c2sc3ccccc3[n+]2CC)Sc2ccccc21,i,-218.9,i,i,i,i
CC(=O)Nc1sc2c(c1C(c1ccccc1Cl)N1CCN(CCO)CC1)CCCC2 (configuration not stated),i,26.8,-7.51*,i,i,i
CCOC(=O)c1oc2ccc(CNCCO)c(Cl)c2c1C,i,nt,i,i,i,i

# Compound activity from PubChem.
